Values joined by “and” are separate entries in the source; they are usually repeats but may differ in a detail not shown here. Identical values can stand only once.

Series [1] is filed under the species Canis familiaris. The series can be described thus: Effect on the transmembrane potential of dog Purkinje fibers paced at a basic cycle length of stimulation of 1000 ms, repolarization time to -60 mV. The conditions noted are these: Canis lupus familiaris; Purkinje fiber. Format: functional. The essentials:
(§1)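 Purkinje fiber bundles were taken from pentobarbital-anesthetized mongrel dogs. They were superfused at 37.5-38.0 °C with Tyrode's (mM: NaCl 138, KCl 4, CaCl2 2, NaHCO3 24, MgCl2 0.5, Na2HPO4 1.8, dextrose 5) gassed with 95% O2-5% CO2, pH 7.3-7.4. Stimulation used 2.0 ms pulses at twice threshold. Fibers were equilibrated ≥1 h before drug. Action potentials were recorded at 4-6 sites and averaged per fiber.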

The species entered for series [2] is Canis familiaris. The series can be described thus: Effect on the transmembrane potential of dog Purkinje fibers paced at a basic cycle length of stimulation of 300 ms, repolarization time to -60 mV. The series is classed as functional. The following applies: Canis lupus familiaris; Purkinje fiber. The essentials: as §1
In series [3] the test system is Canis familiaris. The series can be described thus: Effect on atrial effective refractory period, after intravenous administration in open-chest anesthetized dogs at dose of 1.0 mg/kg. The series is classed as functional, Canis lupus familiaris, Cardiac atrium.
Series [4] deals with Canis familiaris. The series can be described thus: Effect on atrial conduction time, after intravenous administration in open-chest anesthetized dogs at dose of 0.1 mg/kg. Format: functional, Canis lupus familiaris, Cardiac atrium.
For series [5], the system named is Canis familiaris. The series can be described thus: Effect on mean arterial pressure, after intravenous administration in open-chest anesthetized dogs at dose of 0.1 mg/kg. The series is classed as functional, Canis lupus familiaris, Artery.
In series [6] the test system is Canis familiaris. Put plainly: Effect on heart rate, after intravenous administration in open-chest anesthetized dogs at dose of 0.1 mg/kg. The series is classed as functional, Canis lupus familiaris.
For series [7], the system named is Canis familiaris. The series can be described thus: Effect on atrial conduction time, after intravenous administration in open-chest anesthetized dogs at dose of 1.0 mg/kg. The series is classed as functional, Canis lupus familiaris, Cardiac atrium.
In series [8] the test system is Canis familiaris. The series can be described thus: Effect on mean arterial pressure, after intravenous administration in open-chest anesthetized dogs at dose of 1.0 mg/kg. Format: functional, Canis lupus familiaris, Artery.
The test system of series [9] is Canis familiaris. The series can be described thus: Effect on ventricular conduction time, after intravenous administration in open-chest anesthetized dogs at dose of 1.0 mg/kg. Format: functional, Canis lupus familiaris, Cardiac ventricle.
Series [10] relates to Canis familiaris. The series can be described thus: Effect on heart rate, after intravenous administration in open-chest anesthetized dogs at dose of 1.0 mg/kg. Format: functional, Canis lupus familiaris.
For series [11], the system named is Canis familiaris. The series can be described thus: Effect on ventricular effective refractory period, after intravenous administration in open-chest anesthetized dogs at dose of 1.0 mg/kg. Format: functional, Canis lupus familiaris, Cardiac ventricle. The essentials:
(§2)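 Mongrel dogs, pentobarbital-anesthetized (30 mg/kg iv plus 5 mg/kg per h), open chest. Compound given iv. Atrial and ventricular effective refractory periods and conduction times measured during pacing at 300 ms, along with heart rate and mean arterial pressure. Two doses per compound, chosen from dose-response runs. Values are % change from predrug, mean ± SE.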

The species entered for series [12] is Canis familiaris. Put plainly: Effect on the transmembrane potential of dog Purkinje fibers paced at a basic cycle length of stimulation of 1000 ms, repolarization time to -60 mV, at a concentration of 0.3 uM. The series is classed as functional. The conditions noted are these: Canis lupus familiaris, Purkinje fiber. The essentials:
as §1

Series [13] concerns Canis familiaris. The series can be described thus: Effect on ventricular conduction time, after intravenous administration in open-chest anesthetized dogs at dose of 0.1 mg/kg. Format: functional, Canis lupus familiaris, Cardiac ventricle.
Series [14] has as its system Canis familiaris. The series can be described thus: Effect on atrial effective refractory period, after intravenous administration in open-chest anesthetized dogs at dose of 0.1 mg/kg. Format: functional, Canis lupus familiaris, Cardiac atrium.
The test system of series [15] is Canis familiaris. The series can be described thus: Effect on ventricular effective refractory period, after intravenous administration in open-chest anesthetized dogs at dose of 0.1 mg/kg. The series is classed as functional, Canis lupus familiaris, Cardiac ventricle.
Series [16] is filed under the species Canis familiaris. The series can be described thus: Effect on the transmembrane potential of dog Purkinje fibers paced at a basic cycle length of stimulation of 300 ms, repolarization time to -60 mV, at a concentration of 0.3 uM. Format: functional. The following applies: Canis lupus familiaris, Purkinje fiber. The essentials: as §1
The subject of series [17] is Canis familiaris. The series can be described thus: Effect on ventricular effective refractory period, after intravenous administration in open-chest anesthetized dogs at dose of 0.05 mg/kg. The series is classed as functional, Canis lupus familiaris, Cardiac ventricle.
Series [18] deals with Canis familiaris. Put plainly: Effect on atrial conduction time, after intravenous administration in open-chest anesthetized dogs at dose of 0.5 mg/kg. The series is classed as functional, Canis lupus familiaris, Cardiac atrium.
Series [19] deals with Canis familiaris. The series can be described thus: Effect on ventricular effective refractory period, after intravenous administration in open-chest anesthetized dogs at dose of 0.5 mg/kg. The series is classed as functional, Canis lupus familiaris, Cardiac ventricle.
The subject of series [20] is Canis familiaris. Put plainly: Effect on ventricular conduction time, after intravenous administration in open-chest anesthetized dogs at dose of 0.5 mg/kg. The series is classed as functional, Canis lupus familiaris, Cardiac ventricle.
The subject of series [21] is Canis familiaris. Put plainly: Effect on mean arterial pressure, after intravenous administration in open-chest anesthetized dogs at dose of 0.05 mg/kg. The series is classed as functional, Canis lupus familiaris, Artery.
The subject of series [22] is Canis familiaris. Put plainly: Effect on heart rate, after intravenous administration in open-chest anesthetized dogs at dose of 0.05 mg/kg. Format: functional, Canis lupus familiaris.
Series [23] concerns Canis familiaris. Put plainly: Effect on mean arterial pressure, after intravenous administration in open-chest anesthetized dogs at dose of 0.5 mg/kg. The series is classed as functional, Canis lupus familiaris, Artery.
Series [24] relates to Canis familiaris. The series can be described thus: Atrial conduction time, after intravenous administration in open-chest anesthetized dogs at dose of 0.05 mg/kg. Format: functional, Canis lupus familiaris, Cardiac atrium.
Series [25] relates to Canis familiaris. Put plainly: Atrial effective refractory period, after intravenous administration in open-chest anesthetized dogs at dose of 0.05 mg/kg. Format: functional, Canis lupus familiaris, Cardiac atrium.
The subject of series [26] is Canis familiaris. The series can be described thus: Effect on heart rate, after intravenous administration in open-chest anesthetized dogs at dose of 0.5 mg/kg. The series is classed as functional, Canis lupus familiaris.
Series [27] deals with Canis familiaris. Put plainly: Effect on ventricular conduction time, after intravenous administration in open-chest anesthetized dogs at dose of 0.05 mg/kg. The series is classed as functional, Canis lupus familiaris, Cardiac ventricle.
Series [28] deals with Canis familiaris. Put plainly: Effect on trial effective refractory period, after intravenous administration in open-chest anesthetized dogs at dose of 0.5 mg/kg. Format: functional, Canis lupus familiaris.
Series [29] deals with Canis familiaris. The series can be described thus: Effect on ventricular effective refractory period, after intravenous administration in open-chest anesthetized dogs at dose of 5.0 mg/kg. Format: functional, Canis lupus familiaris, Cardiac ventricle. The essentials: as §2
Series [30] can be described thus: Maximum rate of depolarization of the upstroke of the action potential at 3 uM concentration. More on the design: unit not given beside the values. The essentials:
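Purkinje fiber bundles from pentobarbital-anesthetized mongrel dogs, superfused at 37.5-38.0 °C with Tyrode's solution (95% O2-5% CO2, pH 7.3-7.4). Stimulation with 2.0 ms square pulses at 2× threshold. Fibers equilibrated at least 1 h before drug. Action potentials recorded at four to six sites, control vs drug, and averaged per fiber.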

Series [31] deals with Canis familiaris. Put plainly: Effect on atrial conduction time, after intravenous administration in open-chest anesthetized dogs at dose of 5.0 mg/kg. Format: functional, Canis lupus familiaris, Cardiac atrium.
For series [32], the system named is Canis familiaris. Put plainly: Effect on ventricular conduction time, after intravenous administration in open-chest anesthetized dogs at dose of 5.0 mg/kg. Format: functional, Canis lupus familiaris, Cardiac ventricle.
Series [33] deals with Canis familiaris. The series can be described thus: Effect on mean arterial pressure, after intravenous administration in open-chest anesthetized dogs at dose of 5.0 mg/kg. Format: functional, Canis lupus familiaris, Artery.
Series [34] concerns Canis familiaris. Put plainly: Effect on heart rate, after intravenous administration in open-chest anesthetized dogs at dose of 5.0 mg/kg. The series is classed as functional, Canis lupus familiaris.
For series [35], the system named is Canis familiaris. The series can be described thus: Effect on atrial effective refractory period, after intravenous administration in open-chest anesthetized dogs at dose of 5.0 mg/kg. Format: functional, Canis lupus familiaris, Cardiac atrium.
The species entered for series [36] is Canis familiaris. Put plainly: Effect on the transmembrane potential of dog Purkinje fibers paced at a basic cycle length of stimulation of 300 ms, repolarization time to -60 mV at 3 uM concentration. The series is classed as functional. The following applies: Canis lupus familiaris, Purkinje fiber. The essentials: as §1
For series [37], the species on record is Canis familiaris. The series can be described thus: Effect on the transmembrane potential of dog Purkinje fibers paced at a basic cycle length of stimulation of 1000 ms, repolarization time to -60 mV at 3 uM concentration. The series is classed as functional. The conditions noted are these: Canis lupus familiaris, Purkinje fiber. The essentials:
as §1

As to `CNc1nc2ccccc2n1CCN(C)S(=O)(=O)c1ccc(NS(C)(=O)=O)cc1`, the APD60 in series [1] is 47; in series [2], 28.

For the compound `Cc1cccc(CCN2CCC(C(=O)c3ccc(NS(C)(=O)=O)cc3)CC2)n1`, the Change in series [3] is given as 55%; in [4], 1%; in [5], -6%; in series [6], -18%; in [7], 1%; in [8], -19%. Further, the Change was -2% in series [9]; -25% in [10]; 26% in series [11]; -3% in series [13]; 34% in series [14]; 20% in series [15]. The APD60 is 53 in series [1], 74 in [12], 21 in [2] and 27 in [16].

Consider `CN(CCOc1ccc(NS(C)(=O)=O)cc1)CCc1ccc(NS(C)(=O)=O)cc1` [DOFETILIDE], for which the Change in series [17] was 23%; in series [18], -9%; in [19], 27%; in series [20], -4%; in [21], 1%; in [22] it was -14%. Besides, the Change in series [23] is -2%; in series [24], -4%; in [25], 46%; in [26] it was -24%; in series [27], -4%; in series [28] it was 65%. Moreover, the APD60 stood at 67 in [1], 30 in series [2] and 42 in series [16].

For the compound `CN(CCN(C)S(=O)(=O)c1ccc(NS(C)(=O)=O)cc1)c1ccc2ccccc2n1`, the APD60 in series [1] was 46; in series [2] it was 20.

With `CN(CCN(C)c1nc2ccccc2n1C)C(=O)c1ccc(NS(C)(=O)=O)cc1.Cl`, the Change is reported as 18% in [3]; -1% in [7]; 5% in series [8]; -1% in [9]; 24% in [29]; -6% in [10]. Further, the Change in series [11] was 10%; in [31], -3%; in series [32] it was -6%; in series [33] it was -1%; in series [34], -27%; in [35], 44%. The Vmax in [30] was -5 and -3. Besides, the figures for the APD60 in series [36] and in [37] were 17 and 65, respectively.

Regarding `CS(=O)(=O)Nc1ccc(S(=O)(=O)NCCNc2ncccn2)cc1`, the APD60 was 24 in series [1] and -4 in [2].

Take `CS(=O)(=O)Nc1ccc(S(=O)(=O)N2CCNc3nc4ccccc4n3CC2)cc1`: the APD60 in series [1] is 42; in [2] it was 24.

Source of the values: ChEMBL document CHEMBL1125376, “Class III antiarrhythmic activity of novel substituted 4-[(methylsulfonyl)amino]benzamides and sulfonamides” (J Med Chem, 1992).
